Values after ≈ are worked out from the molar mass of the structure shown.
Key:
Format in all cases: cell-based
E. coli ATCC 8739 = assay: MIC, 96-well microtiter broth dilution; conditions: Escherichia coli, ATCC8739, read-out: MIC E. coli ATCC 8739
E. faecalis ATCC 29212 = assay: MIC, 96-well microtiter broth dilution; conditions: Enterococcus faecalis, ATCC29212, read-out: MIC E. faecalis ATCC 29212
[1] = system: S. epidermidis ATCC 12228; assay: MIC, 96-well microtiter broth dilution; conditions: Staphylococcus epidermidis, ATCC12228, read-out: MIC S. epidermidis ATCC 12228
S. aureus ATCC 29213 [2] = assay: MIC, 96-well microtiter broth dilution; conditions: Staphylococcus aureus, ATCC29213, read-out: MIC S. aureus ATCC 29213
E. faecium ATCC 49624 = assay: MIC, 96-well microtiter broth dilution; conditions: Enterococcus faecium, ATCC49624, read-out: MIC E. faecium ATCC 49624
S. aureus ATCC BAA-41 = assay: MIC, 96-well microtiter broth dilution; conditions: Staphylococcus aureus, ATCCBAA41|MRSA, read-out: MIC S. aureus ATCC BAA-41
E. coli ATCC 25922 = assay: MIC, 96-well microtiter broth dilution; conditions: Escherichia coli, ATCC25922, read-out: MIC E. coli ATCC 25922
S. aureus ATCC BAA-1720 = assay: MIC, 96-well microtiter broth dilution; conditions: Staphylococcus aureus, ATCCBAA1720|MRSA, read-out: MIC S. aureus ATCC BAA-1720
S. aureus ATCC 43300 = assay: MIC, 96-well microtiter broth dilution; conditions: Staphylococcus aureus, ATCC43300|MRSA, read-out: MIC S. aureus ATCC 43300
S. aureus ATCC BAA-1747 = assay: MIC, 96-well microtiter broth dilution; conditions: Staphylococcus aureus, ATCCBAA1747|MRSA, read-out: MIC S. aureus ATCC BAA-1747
E. faecium ATCC 700221 = assay: MIC, 96-well microtiter broth dilution; conditions: Enterococcus faecium, ATCC700221, read-out: MIC E. faecium ATCC 700221
E. coli ATCC BAA-2469 = assay: MIC, 96-well microtiter broth dilution
S. aureus ATCC 29213 [3] = assay: In vitro drug resistance development, serial passage
Procedure, shortened: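 Serial passage against S. aureus ATCC 29213: culture from the 0.5 × MIC well of the prior MIC plate diluted to 5 × 10^5 CFU mL−1 and exposed to a range of test compound concentrations. MIC read after 24 h at 37 °C. Cycle repeated 35 times. Ciprofloxacin, vancomycin and rifampin passaged in parallel.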

| SMILES | MIC (E. coli ATCC 8739) | MIC (E. faecalis ATCC 29212) | MIC [1] | MIC (S. aureus ATCC 29213 [2]) | MIC (E. faecium ATCC 49624) | MIC (S. aureus ATCC BAA-41) | MIC (E. coli ATCC 25922) | MIC (S. aureus ATCC BAA-1720) | MIC (S. aureus ATCC 43300) | MIC (S. aureus ATCC BAA-1747) | MIC (E. faecium ATCC 700221) | MIC against antibiotics resistant E. coli mutant NDM-1 strain (E. coli ATCC BAA-2469) | Increase of MIC after 35 passages (S. aureus ATCC 29213 [3]) |
| --- | --- | --- | --- | --- | --- | --- | --- | --- | --- | --- | --- | --- | --- |
| Cc1cc(/C=C2\Sc3ccccc3N2CCCN2CCCCC2)c2ccccc2[n+]1C.[I-] [Compound 4a3, (Z)-1,2-Dimethyl-4-((3-(3-(piperidin-1-yl)propyl)benzo[d]thiazol-2(3H)-ylidene)methyl)quinolin-1-ium iodide] | 4 µg/mL | 64 µg/mL | 8 µg/mL | 32 µg/mL | 32 µg/mL | 8 µg/mL | 4 µg/mL | 32 µg/mL | 32 µg/mL | 32 µg/mL | 32 µg/mL |  |  |
| C[n+]1ccc(/C=C2\Sc3ccccc3N2CCCN2CCCCC2)c2ccccc21.[I-] [Compound 4b3, (Z)-1-Methyl-4-((3-(3-(piperidin-1-yl)propyl)benzo[d]thiazol-2(3H)-ylidene)methyl)quinolin-1-ium iodide] | 4 µg/mL | > 64 µg/mL | 2 µg/mL | 32 µg/mL | 32 µg/mL | 4 µg/mL | 2 µg/mL | 16 µg/mL | 8 µg/mL | 8 µg/mL | 32 µg/mL |  |  |
| C[n+]1c(/C=C/c2c[nH]c3ccccc23)cc(/C=C2\Sc3ccccc3N2CCCN2CCOCC2)c2ccccc21.[I-] [Compound 4c1, 2-((E)-2-(1H-Indol-3-yl)vinyl)-1-methyl-4-((Z)-(3-(3-morpholinopropyl)benzo[d]thiazol-2(3H)-ylidene)methyl)quinolin-1-ium iodide] | 64 µg/mL | 16 µg/mL | 2 µg/mL | 16 µg/mL | 16 µg/mL | 16 µg/mL | 8 µg/mL | 16 µg/mL | 16 µg/mL | 16 µg/mL | 8 µg/mL |  |  |
| C[n+]1c(/C=C/c2ccc(O)cc2)cc(/C=C2\Sc3ccccc3N2CCCN2CCOCC2)c2ccccc21.[I-] [Compound 4c2, 2-((E)-4-Hydroxystyryl)-1-methyl-4-((Z)-(3-(3-morpholinopropyl)benzo[d]thiazol-2(3H)-ylidene)methyl)quinolin-1-ium iodide] | 32 µg/mL | 16 µg/mL | 4 µg/mL | 16 µg/mL | 8 µg/mL | 8 µg/mL | 4 µg/mL | 32 µg/mL | 16 µg/mL | 16 µg/mL | 4 µg/mL |  |  |
| C[n+]1c(/C=C/c2c[nH]c3ccccc23)cc(/C=C2\Sc3ccccc3N2CCCN2CCCC2)c2ccccc21.[I-] [Compound 4d1, 2-((E)-2-(1H-Indol-3-yl)vinyl)-1-methyl-4-((Z)-(3-(3-(pyrrolidin-1-yl)propyl)benzo[d]thiazol-2(3H)-ylidene)methyl)quinolin-1-ium iodide] | 16 µg/mL | 32 µg/mL | 2 µg/mL | 16 µg/mL | 8 µg/mL | 4 µg/mL | 4 µg/mL | 8 µg/mL | 8 µg/mL | 8 µg/mL | 16 µg/mL |  |  |
| C[n+]1c(/C=C/c2ccc(O)cc2)cc(/C=C2\Sc3ccccc3N2CCCN2CCCC2)c2ccccc21.[I-] [Compound 4d2, 2-((E)-4-Hydroxystyryl)-1-methyl-4-((Z)-(3-(3-(pyrrolidin-1-yl)propyl)benzo[d]thiazol-2(3H)-ylidene)methyl)quinolin-1-ium iodide] | 32 µg/mL | 64 µg/mL | 16 µg/mL | 32 µg/mL | 32 µg/mL | 32 µg/mL | 32 µg/mL | 32 µg/mL | 32 µg/mL | 32 µg/mL | 32 µg/mL |  |  |
| CSc1ccc(/C=C/c2cc(/C=C3\Sc4ccccc4N3CCCN3CCCC3)c3ccccc3[n+]2C)cc1.[I-] [Compound 4d3, 1-Methyl-2-((E)-4-(methylthio)styryl)-4-((Z)-(3-(3-(pyrrolidin-1-yl)propyl)benzo[d]thiazol-2(3H)-ylidene)methyl)quinolin-1-ium iodide] | 32 µg/mL | 64 µg/mL | 16 µg/mL | 16 µg/mL | 64 µg/mL | 32 µg/mL |  | 32 µg/mL | 32 µg/mL | 32 µg/mL | 32 µg/mL |  |  |
| CC1(C)S[C@@H]2[C@H](NC(=O)[C@H](N)c3ccccc3)C(=O)N2[C@H]1C(=O)O [amp, ampicillin, reference compound] | 2 µg/mL (≈ 5.72 µM) | 0.5 µg/mL (≈ 1.43 µM) | > 64 µg/mL | > 64 µg/mL | 0.25 µg/mL (≈ 0.715 µM) | > 64 µg/mL | 1 µg/mL (≈ 2.86 µM) | > 64 µg/mL | > 64 µg/mL | > 64 µg/mL | > 64 µg/mL | > 64 µg/mL |  |
| O=C(O)c1cn(C2CC2)c2cc(N3CCNCC3)c(F)cc2c1=O [ciprofloxacin] |  |  |  |  |  |  |  |  |  |  |  |  | 32 fold |
| COc1cccc(OC)c1C(=O)N[C@@H]1C(=O)N2[C@@H]1SC(C)(C)[C@@H]2C(=O)O [meth, methicillin, reference compound] | > 64 µg/mL | 1 µg/mL (≈ 2.63 µM) | 0.5 µg/mL (≈ 1.31 µM) | 0.5 µg/mL (≈ 1.31 µM) | 4 µg/mL (≈ 10.5 µM) | 1020 µg/mL (≈ 2690 µM) | 2 µg/mL (≈ 5.26 µM) | 1020 µg/mL (≈ 2690 µM) | 512 µg/mL (≈ 1350 µM) | 256 µg/mL (≈ 673 µM) | 1.5 µg/mL (≈ 3.94 µM) | > 64 µg/mL |  |
| CO[C@H]1/C=C/O[C@@]2(C)Oc3c(C)c(O)c4c(O)c(c(/C=N/N5CCN(C)CC5)c(O)c4c3C2=O)NC(=O)/C(C)=C\C=C\[C@H](C)[C@H](O)[C@@H](C)[C@@H](O)[C@@H](C)[C@H](OC(C)=O)[C@@H]1C [rif, rifampin, reference compound] | 8 µg/mL (≈ 9.72 µM) | 0.5 µg/mL (≈ 0.608 µM) | 1 µg/mL (≈ 1.22 µM) | 0.5 µg/mL (≈ 0.608 µM) | < 0.125 µg/mL | < 0.125 µg/mL | 4 µg/mL (≈ 4.86 µM) | < 0.125 µg/mL | < 0.125 µg/mL | < 0.125 µg/mL | < 0.125 µg/mL | > 64 µg/mL | 8192 fold |
| CN[C@H](CC(C)C)C(=O)N[C@H]1C(=O)N[C@@H](CC(N)=O)C(=O)N[C@H]2C(=O)N[C@H]3C(=O)N[C@H](C(=O)N[C@H](C(=O)O)c4cc(O)cc(O)c4-c4cc3ccc4O)[C@H](O)c3ccc(c(Cl)c3)Oc3cc2cc(c3O[C@@H]2O[C@H](CO)[C@@H](O)[C@H](O)[C@H]2O[C@H]2C[C@](C)(N)[C@H](O)[C@H](C)O2)Oc2ccc(cc2Cl)[C@H]1O [van, vancomycin, reference compound] | > 64 µg/mL | 2 µg/mL (≈ 1.38 µM) | > 64 µg/mL | 2 µg/mL (≈ 1.38 µM) | 0.5 µg/mL (≈ 0.345 µM) | 2 µg/mL (≈ 1.38 µM) | > 64 µg/mL | 0.5 µg/mL (≈ 0.345 µM) | 2 µg/mL (≈ 1.38 µM) | 1 µg/mL (≈ 0.69 µM) | 1020 µg/mL (≈ 707 µM) | > 64 µg/mL | 512 fold |

— article PMC9052103 (RSC Advances, 2020)
